Reference: ChEMBL document CHEMBL4152196, “Design, synthesis and biological evaluation of novel trimethylangelicin analogues targeting nuclear factor kB (NF-kB)” (Eur J Med Chem, 2018)
The source made the active and inactive calls. No cut-off for these calls is given here.

Key:
U-251 = experiment: Cytotoxicity against human U251 cells after 2 days by cell counting analysis; type: cell-based; conditions: u-251, 48 h
Salmonella typhimurium [1] = experiment: Genotoxicity in Salmonella typhimurium TA98 assessed as revertant colonies at 5 uL/plate in absence of Sprague-Dawley rat S9 metabolic activation after 72 hrs by Ames test (reference value: 1); type: toxicity, organism-based; conditions: salmonella enterica subsp. enterica serovar typhimurium
Salmonella typhimurium [2] = experiment: Genotoxicity in Salmonella typhimurium TA98 assessed as revertant colonies at 10 uL/plate in absence of Sprague-Dawley rat S9 metabolic activation after 72 hrs by Ames test (reference value: 1); type: toxicity, organism-based; conditions: salmonella enterica subsp. enterica serovar typhimurium
Salmonella typhimurium [3] = experiment: Genotoxicity in Salmonella typhimurium TA98 assessed as revertant colonies at 50 uL/plate in absence of Sprague-Dawley rat S9 metabolic activation after 72 hrs by Ames test (reference value: 1); type: toxicity, organism-based; conditions: salmonella enterica subsp. enterica serovar typhimurium
Salmonella typhimurium [4] = experiment: Genotoxicity in Salmonella typhimurium TA98 assessed as revertant colonies at 1 uL/plate in presence of Sprague-Dawley rat S9 metabolic activation after 72 hrs by Ames test (reference value: 1); type: toxicity, organism-based; conditions: salmonella enterica subsp. enterica serovar typhimurium
Salmonella typhimurium [5] = experiment: Genotoxicity in Salmonella typhimurium TA98 assessed as revertant colonies at 5 uL/plate in presence of Sprague-Dawley rat S9 metabolic activation after 72 hrs by Ames test (reference value: 1); type: toxicity, organism-based; conditions: salmonella enterica subsp. enterica serovar typhimurium
Salmonella typhimurium [6] = experiment: Genotoxicity in Salmonella typhimurium TA100 assessed as revertant colonies at 1 uL/plate in absence of Sprague-Dawley rat S9 metabolic activation after 72 hrs by Ames test (reference value: 1); type: toxicity, organism-based; conditions: salmonella enterica subsp. enterica serovar typhimurium
Salmonella typhimurium [7] = experiment: Genotoxicity in Salmonella typhimurium TA100 assessed as revertant colonies at 10 uL/plate in absence of Sprague-Dawley rat S9 metabolic activation after 72 hrs by Ames test (reference value: 1); type: toxicity, organism-based; conditions: salmonella enterica subsp. enterica serovar typhimurium
Salmonella typhimurium [8] = experiment: Genotoxicity in Salmonella typhimurium TA100 assessed as revertant colonies at 50 uL/plate in absence of Sprague-Dawley rat S9 metabolic activation after 72 hrs by Ames test (reference value: 1); type: toxicity, organism-based; conditions: salmonella enterica subsp. enterica serovar typhimurium
Salmonella typhimurium [9] = experiment: Genotoxicity in Salmonella typhimurium TA100 assessed as revertant colonies at 1 uL/plate in presence of Sprague-Dawley rat S9 metabolic activation after 72 hrs by Ames test (reference value: 1); type: toxicity, organism-based; conditions: salmonella enterica subsp. enterica serovar typhimurium
Salmonella typhimurium [10] = experiment: Genotoxicity in Salmonella typhimurium TA100 assessed as revertant colonies at 10 uL/plate in presence of Sprague-Dawley rat S9 metabolic activation after 72 hrs by Ames test (reference value: 1); type: toxicity, organism-based; conditions: salmonella enterica subsp. enterica serovar typhimurium
Salmonella typhimurium [11] = experiment: Genotoxicity in Salmonella typhimurium TA100 assessed as revertant colonies at 100 uL/plate in presence of Sprague-Dawley rat S9 metabolic activation after 72 hrs by Ames test (reference value: 1); type: toxicity, organism-based; conditions: salmonella enterica subsp. enterica serovar typhimurium
Salmonella typhimurium [12] = experiment: Genotoxicity in Salmonella typhimurium TA97A assessed as revertant colonies at 1 uL/plate in absence of Sprague-Dawley rat S9 metabolic activation after 72 hrs by Ames test (reference value: 1); type: toxicity, organism-based; conditions: salmonella enterica subsp. enterica serovar typhimurium
Salmonella typhimurium [13] = experiment: Genotoxicity in Salmonella typhimurium TA97A assessed as revertant colonies at 50 uL/plate in absence of Sprague-Dawley rat S9 metabolic activation after 72 hrs by Ames test (reference value: 1); type: toxicity, organism-based; conditions: salmonella enterica subsp. enterica serovar typhimurium
Salmonella typhimurium [14] = experiment: Genotoxicity in Salmonella typhimurium TA97A assessed as revertant colonies at 100 uL/plate in absence of Sprague-Dawley rat S9 metabolic activation after 72 hrs by Ames test (reference value: 1); type: toxicity, organism-based; conditions: salmonella enterica subsp. enterica serovar typhimurium
Salmonella typhimurium [15] = experiment: Genotoxicity in Salmonella typhimurium TA97A assessed as revertant colonies at 1 uL/plate in presence of Sprague-Dawley rat S9 metabolic activation after 72 hrs by Ames test (reference value: 1); type: toxicity, organism-based; conditions: salmonella enterica subsp. enterica serovar typhimurium
Salmonella typhimurium [16] = experiment: Genotoxicity in Salmonella typhimurium TA97A assessed as revertant colonies at 100 uL/plate in presence of Sprague-Dawley rat S9 metabolic activation after 72 hrs by Ames test (reference value: 1); type: toxicity, organism-based; conditions: salmonella enterica subsp. enterica serovar typhimurium
Salmonella typhimurium [17] = experiment: Genotoxicity in Salmonella typhimurium TA1535 assessed as revertant colonies at 1 uL/plate in absence of Sprague-Dawley rat S9 metabolic activation after 72 hrs by Ames test (reference value: 1); type: toxicity, organism-based; conditions: salmonella enterica subsp. enterica serovar typhimurium
Salmonella typhimurium [18] = experiment: Genotoxicity in Salmonella typhimurium TA1535 assessed as revertant colonies at 5 uL/plate in absence of Sprague-Dawley rat S9 metabolic activation after 72 hrs by Ames test (reference value: 1); type: toxicity, organism-based; conditions: salmonella enterica subsp. enterica serovar typhimurium
Salmonella typhimurium [19] = experiment: Genotoxicity in Salmonella typhimurium TA1535 assessed as revertant colonies at 50 uL/plate in absence of Sprague-Dawley rat S9 metabolic activation after 72 hrs by Ames test (reference value: 1); type: toxicity, organism-based; conditions: salmonella enterica subsp. enterica serovar typhimurium
Salmonella typhimurium [20] = experiment: Genotoxicity in Salmonella typhimurium TA1535 assessed as revertant colonies at 5 uL/plate in presence of Sprague-Dawley rat S9 metabolic activation after 72 hrs by Ames test (reference value: 1); type: toxicity, organism-based; conditions: salmonella enterica subsp. enterica serovar typhimurium
Salmonella typhimurium [21] = experiment: Genotoxicity in Salmonella typhimurium TA1535 assessed as revertant colonies at 50 uL/plate in presence of Sprague-Dawley rat S9 metabolic activation after 72 hrs by Ames test (reference value: 1); type: toxicity, organism-based; conditions: salmonella enterica subsp. enterica serovar typhimurium
IB3-1 [22] = experiment: Inhibition of TNF-alpha induced PDGF-B chain production in human IB3-1 cells at 1 uM preincubated for 5 hrs followed by TNF-alpha stimulation and measured after 24 hrs relative to control; type: functional
Procedure, shortened: (§1)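 IB3-1 cells (CF patient, ΔF508/W1282X, adeno12/SV40-immortalized) grown in LHC-8 with 5% FBS, no gentamycin, 37°C/5% CO₂; 60% confluent monolayers seeded, compound added after 24 h, 5 h before 80 ng/ml TNF-α, then 24 h further incubation. Cytokines in supernatants measured by Bioplex 27-plex Luminex bead assay: beads, detection antibody, streptavidin–phycoerythrin, 30/30/10 min at room temperature.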

IB3-1 [23] = experiment: Inhibition of TNF-alpha induced IL-10 production in human IB3-1 cells at 1 uM preincubated for 5 hrs followed by TNF-alpha stimulation and measured after 24 hrs relative to control; type: functional; procedure, shortened: as §1
IB3-1 [24] = experiment: Inhibition of TNF-alpha induced IL-15 production in human IB3-1 cells at 1 uM preincubated for 5 hrs followed by TNF-alpha stimulation and measured after 24 hrs relative to control; type: functional; procedure, shortened: as §1
Salmon testes DNA = experiment: Binding affinity to salmon testes DNA assessed as DNA intercalation by linear flow dichroism analysis; conditions: Salmonidae

SMILES: CCc1cc2c(C(C)C)cc(=O)oc2c2c(C)coc12
- Activity (U-251): Non-Toxic
- T/C (Salmonella typhimurium [1]): 1.2
- T/C (Salmonella typhimurium [2]): 1.3
- T/C (Salmonella typhimurium [3]): 1.2
- T/C (Salmonella typhimurium [4]): 0.8
- T/C (Salmonella typhimurium [5]): 0.6
- T/C (Salmonella typhimurium [6]): 0.8
- T/C (Salmonella typhimurium [7]): 0.8
- T/C (Salmonella typhimurium [8]): 0.9
- T/C (Salmonella typhimurium [9]): 1.1
- T/C (Salmonella typhimurium [10]): 1
- T/C (Salmonella typhimurium [11]): 1.5
- T/C (Salmonella typhimurium [12]): 1.1
- T/C (Salmonella typhimurium [13]): 1.1
- T/C (Salmonella typhimurium [14]): 1
- T/C (Salmonella typhimurium [15]): 1
- T/C (Salmonella typhimurium [16]): 1
- T/C (Salmonella typhimurium [17]): 1.1
- T/C (Salmonella typhimurium [18]): 1.1
- T/C (Salmonella typhimurium [19]): 1
- T/C (Salmonella typhimurium [20]): 0.9
- T/C (Salmonella typhimurium [21]): 1
- inhibition at 1 µM (IB3-1 [22]): > 20%
- inhibition at 1 µM (IB3-1 [23]): > 20%
- inhibition at 1 µM (IB3-1 [24]): > 20%
- Activity (Salmon testes DNA): inactive
